Screens: PubChem, Johns Hopkins Ion Channel Center
An excerpt weighted towards active compounds, which were near 2.3% of everything screened.
TRPC6 activator: mouse TRPC6 channel activators, primary screen, cell-based, HEK293, membrane potential dye; AID 2550, 2010; Short transient receptor potential channel 6 (Mus musculus), Q61143; hit rate 0.13% among 310,000; HEK293-TRPC6 membrane potential dye fluorescence; stronger effect = higher value; B-score at 10 µM;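 active means B-score of the integrated fluorescence ratio above library mean plus 3 SD, and starting fluorescence ratio within library mean plus 5 SD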;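 further: higher score means more depolarization so channel activation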
TRPC4 act: activators of mouse TRPC4 channel, primary screen, Fluo4 calcium, HEK293 TRPC4beta/mu-opioid cells; B-score at 10 µM; hit rate 0.49% among 310,000; Fluo4 calcium fluorescence; stronger effect = higher value;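 active means B-score above 5 SD of library B-scores, and initial fluorescence ratio not above library mean plus 5 SD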;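 further: positive B-score marks a calcium rise read as TRPC4 activation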
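Assay system: HEK293 stable line with TRPC4beta plus mu-opioid receptor. Times: dye 45 min RT, read 110 s. Measured by: kinetic Fluo4 calcium fluorescence. Measure: B score of integrated ratio. Controls: assay buffer as low control, maximal DAMGO as high control.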
TRPC4 inh: inhibitors of mouse TRPC4 channel, primary screen, Fluo4 calcium, HEK293 TRPC4beta/mu-opioid cells; DAMGO-evoked Fluo4 calcium flux; stronger effect = lower value; B-score at 10 µM; hit rate 0.39% among 300,000; AID 2247, 2010;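 active means B-score over 3 SD under the library average, no early fluorescence shift, positive overall ratio signal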
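Assay system: TRPC4beta/mu-opioid receptor HEK293 cell line; compound dosing: single concentration per test compound; detection: Fluo4 Ca2+ flux fluorescence; evaluation: per-well B score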
TRPC6 inhibitor: mouse TRPC6 channel inhibitors, primary screen, cell-based, HEK293, membrane potential dye. Short transient receptor potential channel 6 (Mus musculus), Q61143. B-score at 10 µM. hit rate 1.1% among 310,000. ACh-evoked depolarization; stronger effect = lower value;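 active means B-score under library mean minus 3 SD, initial fluorescence not abnormally high, positive integrated signal ratio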;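 further: B-score derived from integrated fluorescence ratio over the kinetic read; more negative B-score means stronger inhibition of depolarization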
TRPC4 PAM: positive allosteric modulators of TRPC4, primary screen, cell-based, mouse TRPC4beta, HEK293 mu-opioid, Fluo-4 calcium | Short transient receptor potential channel 4 (Mus musculus), Q9QUQ5 | DAMGO EC20, Fluo-4 Ca2+ flux; stronger effect = higher value | B-score at 10 µM | hit rate 0.42% among 310,000 | AID 2227, 2009;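 active means B-score of calcium response area above 5 SD of library B-scores, with initial fluorescence ratio within 5 SD of library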;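 further: B-score of integrated fluorescence ratio over time as area under calcium response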
Active calls of the source: *; i = inactive.

SMILES | TRPC6 activator | TRPC4 act | TRPC4 inh | TRPC6 inhibitor | TRPC4 PAM
CCn1cc(CN2CCC(n3nccc3NC(=O)CCOc3ccccc3)CC2)cn1 | i | 72* | i | i | i
c1ccc(COc2cccc(CNCc3cccnc3)c2)cc1 | i | i | -6* | i | i
CC(OC(=O)c1cc(S(=O)(=O)N(C)C)ccc1N1CCCC1)C(=O)NCc1ccccc1 (centres undefined) | i | i | i | i | i
CCCOc1ccc(CNC(=S)Nc2ccccc2)cc1Cl | i | i | i | i | i
CCCCN(CC)CCCNC(=O)c1cc2c(-c3ccc(OC)c(OC)c3)nn(C)c2s1 | i | 82* | i | i | i
CC(C)(C)c1cc(Cl)ccc1OCCn1ccnc1 | i | 63* | i | i | 42*
CCOc1ccc(-n2c(SCC(=O)O)nc3sc4c(c3c2=O)CCCC4)cc1 | i | i | i | i | 16*
C=CCN(C(=O)CNC(=O)c1ccco1)C(C(=O)NC1CCCCC1)c1cccnc1 (centres undefined) | i | i | i | i | i
Cc1ccccc1CN1CCCC(C(=O)Nc2ccccc2Oc2cccnc2)C1 (centres undefined) | i | i | -7* | i | i
CN1C2CCC1CC(OC(=O)c1c[nH]c3ccccc13)C2 (centres undefined) | i | i | i | i | i
O=C(OCCN1CCN(c2ncc(C(F)(F)F)cc2Cl)CC1)c1ccc(F)cc1 | i | i | i | i | 10*
Cc1onc(-c2ccccc2)c1C(=O)NC(=S)NNC(=O)c1ccccc1O | i | 247* | i | i | i
Cc1nn(-c2ccc(N3CCCCC3)nn2)c(C)c1CCC(=O)Nc1ccc(F)c(F)c1 | i | i | i | i | i
COC(=O)c1ccccc1N=Nc1c(N)[nH][nH]c1=O | i | 47* | i | i | 82*
NC1=NC2=C(CCCC2)C2(CCCCC2)S1 | i | i | -6* | i | i
Cc1cc(Nc2ccc(Cl)cc2)nc(NCc2ccccc2)n1 | i | i | i | i | i
CCCNCc1cc(Br)ccc1OCC(=O)NCCc1ccccc1 | i | i | -6* | i | i
COc1ccc(C2CC(c3ccc(OC)cc3OC(C)=O)=NN2C(=O)c2ccccc2)cc1 (centres undefined) | i | i | i | i | 11*
O=C(NCCO)C(=O)NCC1CCCN1S(=O)(=O)c1cccs1 (centres undefined) | i | i | i | i | i
COC(=O)c1cc(N2CCN(C)CC2)nc2ccccc12 | i | i | i | i | 17*
Cc1cccc(CN2CCCC(C(=O)N3CCc4ccccc4C3)C2)c1 (centres undefined) | i | 70* | i | i | i
CC(=O)c1cccc(NC(=S)NC2CCCCCCC2)c1 | i | i | i | i | i
Cc1nn(Cc2noc(C(=O)NCCc3ccccn3)n2)c(C)c1Br | i | 82* | i | i | i
Cc1ccc(-c2c[n+](Cc3ccc(Cl)c(Cl)c3)c3n2CCC3)cc1 | i | i | -8* | i | i
Cc1nc(N2CCN(c3ccccn3)CC2)c2c(C)c(C(=O)N3CCN(c4ccc(F)cc4)CC3)sc2n1 | i | i | -10* | i | i
SMILES | TRPC6 activator | TRPC4 act | TRPC4 inh | TRPC6 inhibitor | TRPC4 PAM
CCN1CCN(c2ccc(S(=O)(=O)N3CCCCC3)cc2NC(=O)c2ccc(OC(F)F)cc2)CC1 | i | i | i | i | i
O=C1CC(N2CCN(c3nc4ccccc4s3)CC2)C(=O)N1c1ccc(F)cc1 (centres undefined) | i | i | i | i | 14*
CN(C)CCn1c(=O)n(C2CCCCC2)c(=O)c2c3c(sc21)CCCCC3 | i | i | i | i | i
COc1cccc(-c2nn(C)c3sc(C(=O)NCc4ccco4)cc23)c1 | i | i | i | i | i
O=C(O)C1CCCCC1C(=O)NCCc1ccc(F)cc1 (centres undefined) | i | i | i | i | 10*
COc1cc(CNCCCN2CCOCC2)cc(Br)c1OCc1ccc(Cl)cc1 | i | i | -6* | i | i
COc1ccc(C(=O)Nc2ccccc2C(=O)N/N=C/c2ccccn2)cc1OC | i | i | i | i | i
COCCn1c(=O)[nH]c(=O)c2cc(C(=O)c3cc(Cl)ccc3O)cnc21 | i | i | i | i | i
Cc1ccc(C)c(CN2CCC(CNC(=O)Nc3ccc(Cl)cc3)CC2)c1 | i | i | i | i | 14*
Cc1cccc(N(C(=O)c2snc(C(N)=O)c2N)C(C(=O)NCC2CCCO2)c2ccc3ncccc3c2)c1 (centres undefined) | i | i | -6* | i | i
NCCC(=O)N1c2ccccc2Sc2ccccc21 | i | i | i | i | i
COc1cccc(CNC(=O)c2cccc(S(=O)(=O)N3CCN(C)CC3)c2)c1 | i | i | i | i | i
CN(C)C(CNC(=O)C1CC(=O)N(Cc2ccccc2)C1)c1ccccc1 (centres undefined) | i | 72* | i | i | i
CCCCc1nc2ccccc2c(NC(=O)CNC(C)(C)C)c1CCC | i | i | i | i | i
CC(=O)c1nnn(-c2nc(N)nc(N(c3ccccc3)c3ccccc3)n2)c1C | i | i | i | i | i
Cc1nc2ccccc2n1CCCOc1ccccc1 | i | i | i | i | i
O=C(Nc1cc(F)ccc1F)N1CCN(c2ccnc3cc(Cl)ccc23)CC1 | i | i | i | i | i
COc1cccc(CNC(=O)CCC2CCCN(C(=O)Cc3ccccc3F)C2)c1 (centres undefined) | i | i | i | i | i
COc1cc(C(C)=O)ccc1OCC(O)CN1CCN(c2c(C)cccc2C)CC1 (centres undefined) | i | 48* | i | i | i
CCC/C=N/NC(=O)C1COc2ccccc2O1 (centres undefined) | i | i | i | i | i
CCOc1ccccc1-n1c(SCC(=O)Nc2nccs2)nnc1-c1ccoc1C | i | i | -6* | i | i
